From ChEMBL document CHEMBL1800004, “Discovery of 4-anilinofuro[2,3-b]quinoline derivatives as selective and orally active compounds against non-small-cell lung cancers” (J Med Chem, 2011)
Activity calls are given as the source filed them. No cut-off for these calls is given here.

What was measured:
NCI-H460 [1] = assay: Antitumor activity against human NCI-H460 cells xenografted subcutaneously in BALB/c nude mouse assessed as survival rate at 60 to 120 mg/kg, po qd for 6 days relative to control; type: functional, organism-based
Method in brief: (§1)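 NCI-H460 cells were grown in RPMI1640 with 10% NBS and harvested by trypsin. 5 × 10⁶ cells in 40% Matrigel were injected subcutaneously into the flanks of 6–8-week-old Balb/c nude mice. Once tumors reached 5 mm³, dosing ran 6 days (ip 10 or 20; oral 60 or 120), vehicle DMSO/1.4% Tween 80/1% carboxymethylcellulose saline. Tumors were caliper-measured, weighed at sacrifice, and survival analyzed by Kaplan–Meier.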

NCI-H460 [2] = assay: Antitumor activity against human NCI-H460 cells xenografted subcutaneously in BALB/c nude mouse assessed as decreased tumor size at 60 to 120 mg/kg, po qd for 6 days relative to control; type: functional, organism-based; method in brief: as §1
NCI-H460 [3] = assay: Antitumor activity against human NCI-H460 cells xenografted subcutaneously in BALB/c nude mouse assessed as decreased tumor size at 10 to 20 mg/kg, ip for 6 days relative to control; type: functional, organism-based; method in brief: as §1
NCI-H460 [4] = assay: Antitumor activity against human NCI-H460 cells xenografted subcutaneously in BALB/c nude mouse assessed as increased tumor regression at 10 to 20 mg/kg, ip for 6 days relative to control; type: functional, organism-based; method in brief: as §1
NCI-H460 [5] = assay: Effect on cell cycle in human NCI-H460 cells assessed as rounded-up phenotype at 1 uM after 24 hrs; type: functional, cell-based
Method in brief: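 Morphology of H460 cells was inspected for rounding after 1 μM treatment for 24 h.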

NCI-H460 [6] = assay: Antitumor activity against human NCI-H460 cells xenografted subcutaneously in BALB/c nude mouse assessed as increased tumor regression at 60 to 120 mg/kg, po for 6 days relative to control; type: functional, organism-based; method in brief: as §1
NCI-H460 [7] = assay: Cell cycle arrest in human NCI-H460 cells assessed as cell accumulation in 4N ploidy after 24 hrs using propidium iodide staining based flow cytometric analysis; type: functional
NCI-H460 [8] = assay: Induction of apoptosis human NCI-H460 cells assessed as caspase 3 cleavage; type: functional, cell-based
NCI-H460 [9] = assay: Induction of apoptosis human NCI-H460 cells assessed as PARP cleavage; type: functional, cell-based
NCI-H460 [10] = assay: Increase in MPM2 phosphoprotein level in human NCI-H460 cells after 16 hrs by immunoblotting analysis; type: functional, cell-based
Method in brief: (§2)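 H460 lysates were immunoblotted for MPM2 and cyclin B after 16 h treatment across a concentration series.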

NCI-H460 [11] = assay: Increase in cyclin B level in human NCI-H460 cells after 16 hrs by immunoblotting analysis; type: functional, cell-based; method in brief: as §2
NCI-H460 [12] = assay: Antimitotic activity in human NCI-H460 cells assessed as mitotic catastrophe at 3 uM after 12 hrs using DAPI staining based immunofluorescence analysis; type: functional, cell-based
Method in brief: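 H460 cells were treated at 3 μM for 12 h and co-stained for α-tubulin (immunofluorescence) and DAPI. Images were taken at 1000×, and centrosome number was counted in 50 cells.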

Bos taurus [13] = species: Bos taurus; assay: Inhibition of bovine tubulin assessed as inhibition of microtubule formation preincubated at 1 uM by light-scattering assay relative to control
Method in brief: (§3)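 Light-scattering assay with 5 μg bovine tubulin preincubated with compound. Spontaneous microtubule formation was followed as turbidity increase at OD 340 nm and compared with the untreated control.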

Bos taurus [14] = species: Bos taurus; assay: Inhibition of bovine tubulin assessed as inhibition of microtubule formation preincubated at 3 uM by light-scattering assay; method in brief: as §3
[15] = target: T1, DNA topoisomerase 1 (Homo sapiens) (UniProt P11387); assay: Inhibition of human topoisomerase 1 mediated relaxation of super coiled pBR322 plasmid DNA at 30 uM after 30 mins by agarose gel electrophoresis
T1 sequence (whole entry): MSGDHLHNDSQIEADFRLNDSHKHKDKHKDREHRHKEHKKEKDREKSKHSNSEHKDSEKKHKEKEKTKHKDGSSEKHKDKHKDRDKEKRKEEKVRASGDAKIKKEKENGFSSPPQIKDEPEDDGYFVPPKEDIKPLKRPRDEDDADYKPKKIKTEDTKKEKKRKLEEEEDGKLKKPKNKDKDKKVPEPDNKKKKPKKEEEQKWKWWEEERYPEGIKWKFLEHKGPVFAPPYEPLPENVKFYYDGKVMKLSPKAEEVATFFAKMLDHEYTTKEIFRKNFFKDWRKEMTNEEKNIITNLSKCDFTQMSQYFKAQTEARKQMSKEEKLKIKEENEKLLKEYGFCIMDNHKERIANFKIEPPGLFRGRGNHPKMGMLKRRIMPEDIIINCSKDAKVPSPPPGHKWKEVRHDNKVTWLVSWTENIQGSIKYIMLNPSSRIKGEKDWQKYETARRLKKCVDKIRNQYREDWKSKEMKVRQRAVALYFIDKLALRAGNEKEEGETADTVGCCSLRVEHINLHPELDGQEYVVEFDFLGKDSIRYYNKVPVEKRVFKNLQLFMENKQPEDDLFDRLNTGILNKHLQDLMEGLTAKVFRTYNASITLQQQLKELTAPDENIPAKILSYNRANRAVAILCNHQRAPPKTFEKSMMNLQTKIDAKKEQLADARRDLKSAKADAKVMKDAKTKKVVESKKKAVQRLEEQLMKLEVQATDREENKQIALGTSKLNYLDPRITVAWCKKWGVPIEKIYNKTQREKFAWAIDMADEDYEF

[16] = target: DNA topoisomerase 2-alpha (Homo sapiens) (UniProt P11388); assay: Inhibition of human topoisomerase 2 mediated relaxation of super coiled pBR322 plasmid DNA at 30 uM after 30 mins by agarose gel electrophoresis
Chain of DNA topoisomerase 2-alpha (Homo sapiens) (P11388 whole entry): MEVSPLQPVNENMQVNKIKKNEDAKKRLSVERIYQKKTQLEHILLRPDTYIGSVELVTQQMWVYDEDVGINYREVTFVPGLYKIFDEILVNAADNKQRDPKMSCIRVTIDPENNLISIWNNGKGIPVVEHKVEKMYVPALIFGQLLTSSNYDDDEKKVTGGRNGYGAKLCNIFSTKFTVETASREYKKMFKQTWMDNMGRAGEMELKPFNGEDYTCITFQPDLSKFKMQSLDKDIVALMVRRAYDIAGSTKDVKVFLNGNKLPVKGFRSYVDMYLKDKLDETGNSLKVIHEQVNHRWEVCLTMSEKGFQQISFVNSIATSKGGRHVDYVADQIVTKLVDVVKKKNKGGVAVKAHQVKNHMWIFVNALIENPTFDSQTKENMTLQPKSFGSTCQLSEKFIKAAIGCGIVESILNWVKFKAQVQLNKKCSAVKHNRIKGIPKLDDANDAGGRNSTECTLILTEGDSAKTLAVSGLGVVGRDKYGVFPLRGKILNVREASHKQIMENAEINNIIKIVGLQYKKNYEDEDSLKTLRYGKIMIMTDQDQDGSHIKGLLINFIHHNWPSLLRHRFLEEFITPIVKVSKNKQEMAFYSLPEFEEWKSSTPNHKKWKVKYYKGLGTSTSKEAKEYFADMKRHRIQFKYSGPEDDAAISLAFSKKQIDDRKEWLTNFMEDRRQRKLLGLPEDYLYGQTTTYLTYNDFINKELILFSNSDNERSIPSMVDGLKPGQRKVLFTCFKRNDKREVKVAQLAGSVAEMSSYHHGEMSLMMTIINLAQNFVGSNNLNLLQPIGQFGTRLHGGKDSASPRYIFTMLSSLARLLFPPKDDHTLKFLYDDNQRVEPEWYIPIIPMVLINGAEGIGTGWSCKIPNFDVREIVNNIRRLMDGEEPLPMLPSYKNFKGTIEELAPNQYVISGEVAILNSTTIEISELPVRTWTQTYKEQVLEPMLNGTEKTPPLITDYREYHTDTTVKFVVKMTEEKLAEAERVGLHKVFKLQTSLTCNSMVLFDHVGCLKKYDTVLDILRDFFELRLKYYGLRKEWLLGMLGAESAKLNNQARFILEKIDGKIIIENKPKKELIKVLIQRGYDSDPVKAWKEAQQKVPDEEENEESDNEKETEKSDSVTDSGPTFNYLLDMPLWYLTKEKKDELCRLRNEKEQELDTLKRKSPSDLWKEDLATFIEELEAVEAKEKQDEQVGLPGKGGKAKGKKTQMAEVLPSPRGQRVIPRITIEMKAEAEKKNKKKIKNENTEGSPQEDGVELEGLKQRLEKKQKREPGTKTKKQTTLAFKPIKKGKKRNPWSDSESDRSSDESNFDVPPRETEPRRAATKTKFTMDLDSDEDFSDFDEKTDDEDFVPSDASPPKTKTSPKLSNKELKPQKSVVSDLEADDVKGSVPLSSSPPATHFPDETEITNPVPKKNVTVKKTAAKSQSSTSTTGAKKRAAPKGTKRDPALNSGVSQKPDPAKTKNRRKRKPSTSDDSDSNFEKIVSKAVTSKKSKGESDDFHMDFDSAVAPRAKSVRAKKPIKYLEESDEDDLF

H1229 = assay: Anticancer activity against human H1229 cells xenografted in orthotropic lung cancer nude mouse model assessed as cancer growth inhibition at 120 mg/kg, po administered for 2 weeks monitored for 10 weeks; type: functional, organism-based; design: dose 120 mg/kg
Method in brief: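 Orthotopic lung model using H-1229 cells. Nude mice were irradiated (500 rads γ) and anesthetized with ketamine/xylazine (160/12 mg/kg, im), then tumor tissue was implanted by cannula. Oral dosing lasted 2 weeks. Mice were checked daily for morbidity, and animal and primary tumor weights were recorded over 10 weeks.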

NCI-H460 [17] = assay: Antitumor activity against human NCI-H460 cells xenografted subcutaneously in BALB/c nude mouse assessed as survival rate at 10 to 20 mg/kg, ip for 6 days relative to control; type: functional, organism-based; method in brief: as §1
[18] = Volume of distribution at steady state in fasted CD-1(Crl) mouse at 2 mg/kg, iv administered as single dose; type: ADME, organism-based; design: dose 2 mg/kg, route intravenous; settings: in vivo, read-out: Vdss
Method in brief: (§4)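 Fasted male CD-1 (Crl) mice received a single intravenous dose of 2.0 mg/kg or a single oral dose of 20 mg/kg. Parameters came from mean plasma concentration–time profiles, run by a contract lab.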

Lung = assay: Drug uptake in lung of orthotropic lung cancer nude mouse model xenografted with human H1229 cells at 120 mg/kg, po administered for 2 weeks; type: ADME, organism-based; design: dose 120 mg/kg, route oral; settings: in vivo, 336 h
[19] = Aqueous solubility of the compound by UV/ vis spectrophotometry; type: physicochemical
Method in brief: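 Excess solid was added to doubly distilled water, sonicated 5 min, then stirred overnight at 25 °C to reach equilibrium. After centrifugation, supernatant absorbance was read by UV/vis at 315–420 nm against per-compound standard curves.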

[20] = Cmax in fasted CD-1(Crl) mouse at 2 mg/kg, iv administered as single dose; type: ADME, organism-based; design: dose 2 mg/kg, route intravenous; settings: in vivo
Method in brief: (§5)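 Fasted male CD-1 (Crl) mice each received a single intravenous dose of 2.0 mg/kg or a single oral dose of 20 mg/kg, and plasma concentration–time profiles were recorded. For the iv route, Cmax was extrapolated to plasma concentration at time 0. Half-life was derived from terminal time-point windows specified per compound.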

[21] = AUC (0 to infinity) in fasted CD-1(Crl) mouse at 2 mg/kg, iv administered as single dose; type: ADME, organism-based; design: time infinity, dose 2 mg/kg, route intravenous; settings: plasma; method in brief: as §5
[22] = Mean residence time in fasted CD-1(Crl) mouse at 2 mg/kg, iv administered as single dose; type: ADME, organism-based; design: dose 2 mg/kg, route intravenous; settings: in vivo; method in brief: as §4
[23] = Clearance in fasted CD-1(Crl) mouse at 2 mg/kg, iv administered as single dose; type: ADME, organism-based; design: dose 2 mg/kg, route intravenous; settings: in vivo; method in brief: as §5
[24] = Apparent volume of distribution in fasted CD-1(Crl) mouse at 2 mg/kg, iv administered as single dose; type: ADME, organism-based; design: dose 2 mg/kg, route intravenous; settings: in vivo, read-out: Vz; method in brief: as §5
[25] = Cmax in fasted CD-1(Crl) mouse at 20 mg/kg, po administered as single dose; type: ADME, organism-based; design: dose 20 mg/kg, route oral; settings: in vivo; method in brief: as §5
[26] = AUC (0 to infinity) in fasted CD-1(Crl) mouse at 20 mg/kg, po administered as single dose; type: ADME, organism-based; design: dose 20 mg/kg, route oral, time infinity; settings: plasma; method in brief: as §5
[27] = Tmax in fasted CD-1(Crl) mouse at 20 mg/kg, po administered as single dose; type: ADME, organism-based; design: dose 20 mg/kg, route oral; settings: in vivo; method in brief: as §4
[28] = Mean residence time in fasted CD-1(Crl) mouse at 20 mg/kg, po administered as single dose; type: ADME, organism-based; design: dose 20 mg/kg, route oral; settings: in vivo; method in brief: as §4
[29] = Oral bioavailability in fasted CD-1(Crl) mouse at 20 mg/kg administered as single dose; type: ADME, organism-based; settings: in vivo; method in brief: as §4
[30] = Half life in fasted CD-1(Crl) mouse at 2 mg/kg, iv administered as single dose measured after 9 to 27 hrs post dose; type: ADME, organism-based; design: dose 2 mg/kg, route intravenous; settings: in vivo; method in brief: as §5
[31] = Half life in fasted CD-1(Crl) mouse at 20 mg/kg, po administered as single dose measured after 2 to 24 hrs post dose; type: ADME, organism-based; design: dose 20 mg/kg, route oral; settings: in vivo; method in brief: as §5

SMILES: C/C(=N\OCCN)c1ccc(Nc2c3ccccc3nc3occc23)cc1
- Activity (NCI-H460 [1]): Active
- Activity (NCI-H460 [2]): Active
- Activity (NCI-H460 [3]): Active
- Activity (NCI-H460 [4]): Active
- Activity (NCI-H460 [5]): Active
- Activity (NCI-H460 [6]): Active
- Activity (NCI-H460 [7]): Dose-dependent effect
- Activity (NCI-H460 [8]): Dose-dependent effect
- Activity (NCI-H460 [9]): Dose-dependent effect
- Activity (NCI-H460 [10]): Dose-dependent effect
- Activity (NCI-H460 [11]): Dose-dependent effect
- Activity (NCI-H460 [12]): Active
- inhibition (Bos taurus [13]): 50%
- inhibition (Bos taurus [14]): Active
- inhibition [15]: inactive
- inhibition [16]: inactive
- Activity (H1229): Active
- Activity (NCI-H460 [17]): Active

SMILES: C/C(=N\OCCN)c1ccc(Nc2c3ccccc3nc3occc23)cc1.Cl
- Vd [18]: 13.5 L/kg
- Drug uptake (Lung): Active
- solubility [19]: 1050 µg/mL
- Cmax [20]: 1490 ng/mL
- AUC(0-inf) [21]: 363 ng·h/mL
- MRT [22]: 2.5 h
- clearance [23]: 91.9 mL/min/kg
- Vd [24]: 38.8 L/kg
- Cmax [25]: 1900 ng/mL
- AUC(0-inf) [26]: 2070 ng·h/mL
- Tmax [27]: 0.5 h
- MRT [28]: 3 h
- bioavailability [29]: 57.1%
- half-life [30]: 4.9 h
- half-life [31]: 3.4 h
